# Experimental data taken from PubChem BioAssay.
# Unmarked numbers belong to inactive results. Inconclusive results are not listed. Calls of active or inactive are those of the source.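 How the source made its calls, unless noted: active means inhibition over a set limit, the all-compound mean plus 3 SD, in both replicate runs; inconclusive means over that limit in just one replicate run; inactive means at or under that limit in both runs.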
# Assays:
# [1] = OD615 S. cerevisiae growth inhibition, permissive medium, pilot counter-assay, permissive growth control for S. cerevisiae lifespan shortening project (AID 705;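 active means growth inhibition above 25% in both replicates, a cutoff set 3 SD above the mean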); conditions: OD615, 24 h, at 10 µM, hits give high values
# How it was run: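 assay system = Saccharomyces cerevisiae strain carrying genetically modified DeaD replicative-lifespan system | medium = SC raffinose/galactose permissive medium | dosing = 10 µM single dose, 0.25% DMSO | schedule = 24 h compound exposure at 30 °C after 4 h pre-growth | measured by = OD at 615 nm | read-out basis = growth inhibition from lowered OD615 after 24 h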
# [2] = Restrictive medium S. cerevisiae growth inhibition, OD615, pilot screen of yeast lifespan reduction project, restrictive growth control (AID 706;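 active means growth inhibition above a set limit, 3 SD over mean compound inhibition, in both replicates, cut at about 43% in these data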;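 further: modified DeaD lifespan yeast strain shifted to restrictive glucose medium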); conditions: OD615, 48 h, at 10 µM, hits give high values
# How it was run: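 Buffer or medium: CSMM-D glucose medium. Material: genetically modified Saccharomyces cerevisiae, DeaD replicative lifespan assay strain. Times: 48 h compound exposure at 30 °C. Measured by: optical density at 615 nm.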
# [3] = viability gain of MRP-1-high H69AR cells under doxorubicin, pilot screen, MRP-1 activator project, CellTiter-Glo, duplicate (AID 807;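 active means viability increase at or above a cutoff of the median across tested compounds plus 3 SD, cut at about 8.5% in these data, passing the limit was not always enough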;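 further: compound pretreatment 18-22 h then 72 h combined with doxorubicin; 0% = doxorubicin alone and 100% = vehicle without doxorubicin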); conditions: H69AR viability with doxorubicin, CellTiter-Glo luminescence; at 10 µM; hits give high values
# [4] = growth suppression of beta-catenin knockout HCT116, pilot screen, human colon tumor cells (AID 823;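 active means cell viability at or below a set limit in both duplicate runs, the limit being the all-compound median minus 4 SD, cut at about 23% in these data, passing the limit was not always enough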;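 further: 0% = wells killed by 20 µM Hyamine and 100% = untreated DMSO cell wells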); conditions: CellTiter-Glo, 60 h, at 10 µM, hits give low values
# [5] = growth suppression of PTEN-deleted HCT116, pilot screen, cell-based, HCT116 clonal line, CellTiter-Glo (AID 824;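 active means viability at or below 27.92% in each of two runs, the all-compound median minus 4 SD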;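 further: 0% = 20 µM Hyamine control and 100% = vehicle cell control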); conditions: 60 h, at 10 µM, hits give low values
# [6] = inhibitors of the yeast RAM network, pilot screen, dse1pr::URA3 reporter, 5-FOA selection (AID 869);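 further: 0% = DMSO wells with no growth and 100% = 10 µM 1-NA-PP1 with full growth; RAM network block rescues cells from 5-FOA so hits raise OD615 growth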; conditions: S. cerevisiae dse1pr::URA3 5-FOA growth, OD615, 2 d; at 10 µM; hits give high values; strain carries analog-sensitive mutant Cbk1 kinase
# [7] = RAM signaling pathway blockade in yeast – S. cerevisiae, Pdr1DBD-CYC8 efflux-inhibited sensitized strain, primary screen (AID 1298;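 active means RAM network inhibition above 8.4% in each of two replicates, 3 SD over the compound average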;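 further: 0% = DMSO untreated cells without growth and 100% = 10 µM 1-NA-PP1 full growth; higher means more yeast growth rescued from 5-FOA killing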); conditions: S. cerevisiae cbk1-as DSE1-URA3 strain, 5-FOA growth OD615, 2 d; at 50 µM; hits give high values
SMILES,growth inhibition [1] [%],growth inhibition [2] [%],viability increase [3] [%],viability [4] [%],viability [5],inhibition [6] [%],RAM network inhibition [7] [%]
CC1Cc2nc(SCC(=O)N3CCOCC3)n(-c3ccccc3)c(=O)c2S1 (stereo not drawn),-10.7,-11.7,-0.68,111,104%,0.16,0.95
CCOC(=O)c1ccccc1NC(=O)CN(c1cccc(OC)c1)S(C)(=O)=O,-7.1,-3.34,-5.04,91.7,83.3%,1.65,4.56
O=c1cc(O)c2c(=O)n(-c3ccccc3)c3ccccc3c2o1,8.67,4.96,-4.59,98.3,87.1%,0.67,0.42
CCOC(=O)Cn1c(=O)oc2cc(S(=O)(=O)N3CCCC(C(=O)OCC)C3)ccc21 (stereo not drawn),-2.33,-20.5,-1.74,95.4,90.7%,0.87,1.99
CCOC(=O)CSC1=C(C#N)C(c2ccccc2OC)CC(=O)N1 (stereo not drawn),-14,-1.51,-6.53,27.5,27.4% (active),0.27,-0.77
CC(=O)NC(CCS(C)(=O)=O)C(=O)Nc1ccc(Oc2ccccc2)cc1 (stereo not drawn),-7.71,-16.7,-0.67,101,93.5%,1.69,5.21
Cn1nc(-c2ccc(Cl)cc2)c2cc(C(=O)N3CCCC3)sc21,-8.92,-9.39,-2.97,96.9,85.7%,1.97,3.39
Cc1ccc(CCNC(=O)CS(=O)Cc2nc(-c3cccc(C)c3)oc2C)cc1 (stereo not drawn),-4.94,2.34,2.47,85.3,86.9%,2.59,6.2
O=C1Nc2cc(Cl)cnc2N2CCCC12 (stereo not drawn),-2.57,8.33,-0.67,97.7,101%,0.905,0
CC1(C)Cc2c(C#N)c(N3CCCC3)nc(-c3ccco3)c2CO1,-9.34,-8.21,-5.07,90.3,85.7%,1.39,-1.01
CCOC(=O)c1nc2ccccc2s1,-4.63,-15.7,-2.72,99.2,97.4%,1.02,1.61
CC(=O)Oc1ccc(N2C(=O)CC(N3CCOCC3)C2=O)cc1 (stereo not drawn),2.42,15,-0.57,103,99.9%,0.405,0.46
CCOC(=O)c1c(NC(=O)c2cc(C3CC3)on2)sc2c1CCCC2,-9.14,0.505,-1.3,102,97.5%,1.49,8.09
O=C(NC1CCN(Cc2ccccc2)CC1)C1CCN(c2nnc(-n3cccc3)s2)CC1,3.62,-0.61,-2.59,82.2,79.3%,0.53,2.35
Cn1c(NCCO)nc2c(c1=O)C1(CCCCC1)Cc1ccccc1-2,-13.2,-9.4,-2.31,84,76%,2.31,5
c1ccc(Cn2c(CSc3nnnn3-c3ccccc3)nc3ccccc32)cc1,0.645,5.56,-2.93,96.3,95%,1.48,5.11
Cc1csc2ncc(C(=O)Nc3ccc4c(c3)OCCO4)c(=O)n12,-13.1,-17.3,-2.34,102,97.5%,2.96,6.97
CC(C)(C)n1nc2c(c1NC(=O)Cc1ccc(F)cc1)CSC2,1.52,-7.53,-0.87,94,88.2%,2.36,5.41
O=C(Cn1nc(Cc2cccnc2)c2ccccc2c1=O)NCc1ccc2c(c1)OCO2,1.71,5.04,-1.57,97,94.7%,0.55,-0.05
CCCCCn1c(CN2CC(C)OC(C)C2)nc2c1c(=O)n(C)c(=O)n2C (stereo not drawn),-9.73,0.38,-1.22,95.3,86.6%,1.86,1.97
Cc1ccccc1NC(=O)NCCN1C(=O)C2C3C=CC(C3)C2C1=O (stereo not drawn),-7.87,1.59,-2.01,103,102%,0.745,1.46
Cc1ccc(-n2ncc3c(N4CCC5(CC4)OCCO5)ncnc32)c(C)c1,1.21,6.06,-7.95,80.3,83.8%,0.765,-1.04
COC(=O)Cn1c(CCC(=O)O)ccc1-c1ccccc1,-1.1,-4.95,-0.49,102,103%,0.12,10.9
CCN(CC)c1cccc(OC2=NS(=O)(=O)c3ccccc32)c1,-1.53,0.2,-1.25,99.1,97.8%,1.63,5.72
